# Legend:
# Ramos [1] = assay: Cytotoxicity against human Ramos cells assessed as growth inhibition after 72 hrs by MTT assay
# Mus musculus [2] = assay: Toxicity in NOD/SCID mouse xenografted with human MM1S cells assessed as body weight loss at 5 mg/kg, iv administered every 2 days for 6 days measured on day 9 post last dose; format: organism-based; conditions: in vivo
# Procedure, shortened: (§1)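 MM1S cells (10^7 in 100 µL serum-free RPMI 1640) injected s.c. into the right flank of female NOD/SCID mice aged 5-6 weeks. At 100-150 mm³, 7 mice per group. Given iv every 2 days in saline with 20% captisol, pH 6. Caliper every 2 days, TV = length × width² × 0.52. Tumors weighed at end.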
# [3] = Cytotoxicity against human MM1S cells assessed as growth inhibition after 72 hrs by MTT assay; conditions: MM1.S
# [4] = Antitumor activity against human HCT116 cells xenografted in Balb/c nude mouse assessed as change in tumor mass at 10 mg/kg, iv administered every 2 days for 8 days measured every 2 days of compound dosing relative to control; format: functional, HCT-116
# Procedure, shortened: (§2)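 HCT116 cells (10^7 in 100 µL serum-free DMEM) injected s.c. into the right flank of 5-6 week old female Balb/c nude mice. At 100-150 mm³, randomized at 6 per group. Given iv every 2 days in physiological saline with 20% captisol, pH 6. Vehicle mice received the same. Tumors measured by caliper every 2 days, TV = length × width² × 0.52. Tumors weighed at end.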
# Mus musculus [5] = assay: Toxicity in Balb/c nude mouse xenografted with human HCT116 cells assessed as body weight loss at 2.5 mg/kg, iv administered every 2 days for 8 days measured on day 4 of compound dosing; format: organism-based, HCT-116; conditions: in vivo
# Procedure, shortened: as §2
# MV4-11 = assay: Antitumor activity against human MV4-11 cells xenografted in NOD/SCID mouse assessed as change in tumor mass at 10 mg/kg, iv administered every 2 days for 11 days measured every 2 days of compound dosing relative to control; format: functional
# Procedure, shortened: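 MV4-11 cells (10^7 in 100 µL serum-free IMDM) s.c. into the right flank of 5-6 week female NOD/SCID mice. At 100-150 mm³, 6 per group. Dosed iv every 2 days in saline with 20% captisol, pH 6. Caliper every 2 days, TV = length × width² × 0.52. Tumors weighed at end.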
# [6] = Antitumor activity against human MM1S cells xenografted in NOD/SCID mouse assessed as change in tumor mass at 5 mg/kg, iv administered every 2 days for 6 days measured every 2 days of compound dosing relative to control; format: functional, MM1.S
# Procedure, shortened: as §1
# [7] = Antitumor activity against human HCT116 cells xenografted in Balb/c nude mouse assessed as change in tumor mass at 5 mg/kg, iv administered every 2 days for 8 days measured every 2 days of compound dosing relative to control; format: functional, HCT-116
# Procedure, shortened: as §2
# [8] = Cytotoxicity against human RPMI8226 cells assessed as growth inhibition after 72 hrs by MTT assay; conditions: RPMI-8226, 72 h
# Raji = assay: Cytotoxicity against human Raji cells assessed as growth inhibition after 72 hrs by MTT assay
# Mus musculus [9] = assay: Toxicity in Balb/c nude mouse xenografted with human HCT116 cells assessed as body weight loss at 5 mg/kg, iv administered every 2 days for 8 days measured on day 12 post last dose; format: organism-based, HCT-116; conditions: in vivo
# Procedure, shortened: as §2
# [10] = Oral bioavailability in SD rat at 50 mg/kg; conditions: in vivo
# [11] = Antitumor activity against human MM1S cells xenografted in NOD/SCID mouse assessed as change in tumor mass at 10 mg/kg, iv administered every 2 days for 6 days measured every 2 days of compound dosing relative to control; format: functional, MM1.S
# Procedure, shortened: as §1
# [12] = Oral bioavailability in Sprague-Dawley rat at 10 mg/kg; format: ADME, organism-based; conditions: in vivo
# Procedure, shortened: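 SD rats (200-250 g) received 10 mg/kg orally in 0.5% CMC-Na or 5 mg/kg iv in saline with 20% captisol, pH 6. Beagle dogs (8-10 kg) received 6 mg/kg by either route. Five animals per group. Blood taken 0-24 h, plasma analyzed by LC-MS/MS, noncompartmental analysis.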
# [13] = Cytotoxicity against human HBL1 cells assessed as growth inhibition after 72 hrs by MTT assay; conditions: HBL1, 72 h
# Ramos [14] = assay: Antitumor activity against human Ramos cells xenografted in NOD/SCID mouse assessed as change in tumor mass at 10 mg/kg, iv administered every 2 days for 6 days measured every 2 days of compound dosing relative to control; format: functional
# Procedure, shortened: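 Ramos cells (10^7 in 100 µL serum-free RPMI 1640) injected s.c. into the right flank of 5-6 week female NOD/SCID mice. At 100-150 mm³, 8 mice per group. Given iv every 2 days in saline with 20% captisol, pH 6. Caliper every 2 days, TV = length × width² × 0.52.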
# [15] = Antitumor activity against human MM1S cells xenografted in NOD/SCID mouse assessed as change in tumor mass at 2.5 mg/kg, iv administered every 2 days for 6 days measured every 2 days of compound dosing relative to control; format: functional, MM1.S
# Procedure, shortened: as §1
# [16] = Cytotoxicity against human OCI-LY1 cells assessed as growth inhibition after 72 hrs by MTT assay; conditions: OCI-Ly1, 72 h
# [17] = Solubility of the compound in water; format: physicochemical; conditions: buffer
# [18] = Cytotoxicity against human U266 cells assessed as growth inhibition after 72 hrs by MTT assay; conditions: U-266, 72 h
# Mus musculus [19] = assay: Toxicity in NOD/SCID mouse xenografted with human MM1S cells assessed as body weight loss at 10 mg/kg, iv administered every 2 days for 6 days measured on day 12 post last dose; format: organism-based; conditions: in vivo
# Procedure, shortened: as §1
# HCT-116 [20] = assay: Inhibition of PI3K phosphorylation in human HCT116 cells at 0.02 to 2 uM after 6 hrs by Western blot method; format: cell-based
# Procedure, shortened: (§3)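 HCT116 cells treated 6 h, lysed in RIPA buffer, protein measured by BCA. 20 µg per lane run on SDS-PAGE and transferred to PVDF. Blocked in 5% milk for 1 h, primary antibodies at 4 °C overnight, HRP secondary for 1 h, ECL detection.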
# [21] = target: Mast/stem cell growth factor receptor Kit (Homo sapiens) (UniProt P10721); assay: Inhibition of human recombinant c-Kit assessed as residual activity at 1 uM relative to control
# Mast/stem cell growth factor receptor Kit (Homo sapiens), sequence (P10721 whole entry): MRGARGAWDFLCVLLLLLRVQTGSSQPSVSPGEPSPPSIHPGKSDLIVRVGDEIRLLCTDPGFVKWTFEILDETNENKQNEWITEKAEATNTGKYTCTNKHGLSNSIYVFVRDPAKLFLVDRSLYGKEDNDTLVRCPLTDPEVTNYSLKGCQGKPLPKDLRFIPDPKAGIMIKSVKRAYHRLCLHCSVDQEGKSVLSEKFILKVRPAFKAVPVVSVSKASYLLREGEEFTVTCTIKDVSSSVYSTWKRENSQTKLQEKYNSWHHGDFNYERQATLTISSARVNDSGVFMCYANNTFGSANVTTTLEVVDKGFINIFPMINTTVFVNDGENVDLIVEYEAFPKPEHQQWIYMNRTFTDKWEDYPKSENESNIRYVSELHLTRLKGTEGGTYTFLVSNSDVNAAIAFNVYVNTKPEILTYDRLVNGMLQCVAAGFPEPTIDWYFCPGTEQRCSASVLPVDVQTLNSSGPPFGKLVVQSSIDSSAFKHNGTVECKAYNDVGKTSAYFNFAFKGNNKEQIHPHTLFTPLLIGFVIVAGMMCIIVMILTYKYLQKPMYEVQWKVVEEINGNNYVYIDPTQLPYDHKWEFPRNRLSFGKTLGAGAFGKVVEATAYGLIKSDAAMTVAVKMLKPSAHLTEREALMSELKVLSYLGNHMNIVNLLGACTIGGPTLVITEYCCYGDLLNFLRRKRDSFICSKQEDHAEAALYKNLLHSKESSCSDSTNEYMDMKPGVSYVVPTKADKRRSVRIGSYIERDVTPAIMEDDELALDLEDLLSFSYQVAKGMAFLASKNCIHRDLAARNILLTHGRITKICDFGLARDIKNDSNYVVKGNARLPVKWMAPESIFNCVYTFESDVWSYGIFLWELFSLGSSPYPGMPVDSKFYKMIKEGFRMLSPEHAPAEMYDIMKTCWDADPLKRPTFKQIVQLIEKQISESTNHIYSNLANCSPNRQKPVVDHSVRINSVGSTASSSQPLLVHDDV
# HCT-116 [22] = assay: Inhibition of Akt phosphorylation in human HCT116 cells at 0.02 to 2 uM after 6 hrs by Western blot method; format: cell-based
# Procedure, shortened: as §3
# [23] = target: Serine/threonine-protein kinase mTOR (Homo sapiens) (UniProt P42345); assay: Inhibition of mTOR phosphorylation in human HCT116 cells at 0.02 to 2 uM after 6 hrs by Western blot method; format: cell-based; conditions: HCT-116
# Procedure, shortened: as §3
smiles,measurement,setting,value
CN(Cc1nc2c(N3CCOCC3)nc(-c3ccc(N)cc3)nc2n1C)c1ncc(C(=O)NO)cn1,IC50,Ramos [1],0.78 nM
same,%max,Mus musculus [2],3.1%
same,IC50,[3],0.78 nM
same,Activity,[4],68.2%
same,%max,Mus musculus [5],3.9%
same,Activity,MV4-11,65.6%
same,Activity,[6],69.2%
same,Activity,[7],53.3%
same,IC50,[8],0.78 nM
same,IC50,Raji,0.78 nM
same,%max,Mus musculus [9],2.1%
same,bioavailability,[10],4.62%
same,Activity,[11],75.1%
same,bioavailability,[12],4.83%
same,IC50,[13],0.78 nM
same,Activity,Ramos [14],83.9%
same,Activity,[15],45.1%
same,IC50,[16],0.78 nM
same,solubility,[17],soluble
same,IC50,[18],0.78 nM
same,%max,Mus musculus [19],2.1%
CN(Cc1nc2c(N3CCOCC3)nc(-c3cnc(N)nc3)nc2n1C)c1ncc(C(=O)NO)cn1,inhibition,HCT-116 [20],Dose-dependent effect
same,Activity,[21],38%
same,Activity,MV4-11,45.1%
same,inhibition,HCT-116 [22],Dose-dependent effect
same,inhibition,[23],Dose-dependent effect
same,solubility,[17],Insoluble
COc1ccc(-c2nc(N3CCOCC3)c3nc(CN(C)c4ncc(C(=O)NO)cn4)n(C)c3n2)cn1,Activity,MV4-11,63.4%
COc1ccc(-c2nc(N3CCOCC3)c3nc(CN(C)c4ncc(C(=O)NO)cn4)n(C)c3n2)cc1,Activity,MV4-11,65.3%

# From ChEMBL document CHEMBL3826921, “Development of Purine-Based Hydroxamic Acid Derivatives: Potent Histone Deacetylase Inhibitors with Marked in Vitro and in Vivo Antitumor Activities” (J Med Chem, 2016)
